From PubChem BioAssay come the findings set out here.

The source made the active and inactive calls.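 The calls were made as follows: active = a full or partial loss of lipid-probe fluorescence in the fish gall bladder, intestine or both, judged by eye; inactive = no fluorescence loss, or compound toxic to the fish.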

The assay can be described thus: inhibitors of larval lipid processing in zebrafish, primary screen, whole organism, PED6 fluorescence, gall bladder and intestine (AID 686).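 Also: larvae 5 to 7 days old with five fish per well; signal comes from phospholipase A2 cleavage of quenched PED6 carried via bile; overnight exposure to compound and PED6 before scoring.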 Conditions: Zebrafish larvae PED6 lipid processing, fluorescence scoring; screened at 20 µM (by protocol). Summed up: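 Test system – live zebrafish larvae aged 5-7 days, whole organism · Buffer or medium – E3 fish medium · Reagent – quenched phospholipase substrate PED6, 100 nM final, ingested by larvae · Doses – 20 µM single dose · Incubation – overnight compound and PED6 incubation · Technique – visual fluorescence microscopy scoring of gall bladder, gut · Read-out basis – visual per-well fluorescence inhibition score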
Regarding `CC(=O)Oc1oc(-c2ccccc2)nc1/C=N/c1ccccn1`, the call was inactive.
Regarding `COc1ccc(OC)c(N=C(C)C2=C(O)COC2=O)c1`, the outcome is “inactive; toxic”.
As for `CC[C@H]1CN2CCc3cc(OC)c(OC)cc3[C@@H]2C[C@@H]1C[C@H]1NCCc2cc(OC)c(OC)cc21`, the compound was classed as inactive.
For `COc1ccc(OCC(=O)OCCN(C)C)cc1`, the outcome was inactive.
Turning to `COc1cccc(C(=O)OCCN(C)C(C)(C)C)c1`, the result was inactive.
The same measure for `Cc1nnc(NS(=O)(=O)c2ccc(N)cc2)s1`: “inactive”; for `COc1ccc([C@@H]2Sc3ccccc3N(CCN(C)C)C(=O)[C@@H]2OC(C)=O)cc1`: “inactive”; for `O=C(CCN1CCCC1Cc1ccccc1)c1ccc2c(c1)OCCO2` (configuration not stated): “inactive”.
`Fc1ccc(C(c2ccc(F)cc2)N2CCN(C/C=C/c3ccccc3)CC2)cc1`: the outcome was “inactive; toxic”.
`COc1ccc[nH]c1=O`: the call was inactive.
The same measure for `CCC(=O)Oc1oc(-c2ccccc2)nc1C=Nc1ccccc1OC`: “inactive”.
With `O=C(O)c1ccc(COCC(F)(F)C(F)F)o1`, the compound was classed as inactive.
The same measure for `Cc1nc2sc(C)c(C)c2c(=O)o1`: “inactive”; for `CC1(C)S[C@@H]2[C@H](NC(=O)[C@H](N)c3ccccc3)C(=O)N2[C@H]1C(=O)O`: “inactive”.
`O=P(Cc1nnco1)(c1ccccc1)c1ccccc1`: the compound was called inactive.
With `Nc1nc2c(ncn2COCCO)c(=O)[nH]1` the entry was “inactive”.
In the case of `c1ccc2c(c1)nc(CN1CCOCC1)n1c3ccccc3nc21`, the call was inactive.
For `CCC(NC(=O)Nc1nnc(C(F)(F)F)s1)(C(F)(F)F)C(F)(F)F`, the outcome is “inactive; toxic”.
As for `CCOC(=O)C(Oc1ccc(=O)[nH]n1)C(C)=O` (configuration not stated), the result was inactive.
Take `CC1=NS(=O)(=O)c2cc(Cl)ccc2N1`: the result was inactive.
`CCCCOc1ccccc1P(=O)(O)CP(=O)(c1ccccc1)c1ccccc1`: the result was inactive.
For the compound `COc1cccc(C(=O)NCC(=O)n2nc(C)cc2C)c1`, the result was inactive.
